# Published values from different studies.
# Each line is one published result; the experiments were not run side by side.
# Cell line: IGROV-1
# Read-out: cell growth or viability
Compound,assay,setting,measurement,value
COc1ccc(C(=O)/C=C/c2ccc3c(c2)OCCO3)cc1S(N)(=O)=O,SRB,10 µM,inhibition,36%
COc1ccc(-c2ccc(-c3ccc(C(=N)N)nc3)s2)cc1,SRB,,GI50,1840 nM
S=C([S][Au-][P+](CCCCCC[P+]([Au-][S]C(=S)n1cccn1)(c1ccccc1)c1ccccc1)(c1ccccc1)c1ccccc1)n1cccn1,,,GI50,2260 nM
COc1cc2c3cc1Oc1c(OC)c(OC)cc4c1[C@@H](Cc1ccc(O)c(c1)Oc1ccc(cc1)C[C@@H]3N(C)CC2)N(C)CC4,,72 h,IC50,29600 nM
COc1ccc(C(=O)/C=C/c2cccc3ccccc23)cc1S(N)(=O)=O,SRB,48 h,GI50,2300 nM
COc1cccc(Oc2ccccc2NC(=O)CNC(=O)c2cccc3ccccc23)c1,SRB,48 h,GI50,1050 nM
Cc1cc(C)n(C(=S)[S][Au][PH](CCCCCC[PH]([Au][S]C(=S)n2nc(C)cc2C)(c2ccccc2)c2ccccc2)(c2ccccc2)c2ccccc2)n1,,,GI50,1190 nM
COc1ccc(-c2ccc(-c3ccc(C(=N)N)nc3)s2)cc1Cl,SRB,,GI50,1780 nM
